Consider three compounds from ChEMBL document CHEMBL5653631, “A Potent and Selective ULK1 Inhibitor Suppresses Autophagy and Sensitizes Cancer Cells to Nutrient Stress” (iScience, 2018).

SMILES strings stand for the structures.

In assay [1] the target is Serine/threonine-protein kinase N2 (Homo sapiens) (UniProt Q16513). As to the kind of experiment: Inhibition of human recombinant PKN2 at 40 nM related to control ULK1.
Assay [2] deals with Serine/threonine-protein kinase 38-like (Homo sapiens) (UniProt Q9Y2H1). Put plainly: Inhibition of human recombinant NDR2 at 40 nM related to control ULK1.
In assay [3] the target is T1, TGF-beta receptor type-1 (Homo sapiens) (UniProt P36897).
T1 sequence (whole entry): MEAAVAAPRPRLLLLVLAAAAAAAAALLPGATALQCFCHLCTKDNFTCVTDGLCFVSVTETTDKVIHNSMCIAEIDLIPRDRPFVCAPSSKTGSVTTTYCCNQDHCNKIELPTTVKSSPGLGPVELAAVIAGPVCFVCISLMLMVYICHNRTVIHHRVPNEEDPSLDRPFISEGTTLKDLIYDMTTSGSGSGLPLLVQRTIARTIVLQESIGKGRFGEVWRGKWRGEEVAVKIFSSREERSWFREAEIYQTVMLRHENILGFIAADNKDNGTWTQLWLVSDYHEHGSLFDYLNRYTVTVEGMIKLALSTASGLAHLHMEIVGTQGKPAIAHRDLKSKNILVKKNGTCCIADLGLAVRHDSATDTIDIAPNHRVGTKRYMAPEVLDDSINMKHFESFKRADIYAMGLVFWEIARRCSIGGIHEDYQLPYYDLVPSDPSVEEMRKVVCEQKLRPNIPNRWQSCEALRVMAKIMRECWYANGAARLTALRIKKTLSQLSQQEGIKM
Put plainly: Inhibition of human recombinant TGFbR1 at 40 nM in presence of ATP by radiometric assay relative to control.

Assay [4] addresses Serine/threonine-protein kinase 35 (Homo sapiens) (UniProt Q8TDR2). Put plainly: Inhibition of human recombinant CLIK1 at 500 nM in presence of ATP by radiometric assay relative to control.
Assay [5] addresses MAP/microtubule affinity-regulating kinase 3 (Homo sapiens) (UniProt P27448). Put plainly: Inhibition of human recombinant MARK3 at 500 nM related to control ULK1.
Assay [6] deals with T2, Aurora kinase A (Homo sapiens) (UniProt O14965).
T2 sequence (whole entry): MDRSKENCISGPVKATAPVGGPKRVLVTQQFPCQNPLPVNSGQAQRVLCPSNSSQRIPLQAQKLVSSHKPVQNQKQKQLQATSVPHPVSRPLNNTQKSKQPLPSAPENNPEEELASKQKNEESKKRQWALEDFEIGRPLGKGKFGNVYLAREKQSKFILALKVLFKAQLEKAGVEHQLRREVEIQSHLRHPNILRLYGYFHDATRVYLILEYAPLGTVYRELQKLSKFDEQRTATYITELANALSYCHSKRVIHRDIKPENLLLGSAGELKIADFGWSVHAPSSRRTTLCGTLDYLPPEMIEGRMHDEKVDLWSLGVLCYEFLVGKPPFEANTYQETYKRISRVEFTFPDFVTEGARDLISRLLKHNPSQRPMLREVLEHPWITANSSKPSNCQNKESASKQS
As to the kind of experiment: Inhibition of human recombinant AurA at 500 nM related to control ULK1. Summed up: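 Panel of 327 recombinant human kinases, each assayed in vitro by radiometric activity assay in duplicate at a single inhibitor concentration per compound, chosen with reference to its ULK1 inhibition. Activity remaining was expressed as percent of vehicle control, and percent inhibition was calculated as 100 minus percent activity remaining.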

Assay [7] deals with Cyclin-dependent kinase 1 (Homo sapiens) (UniProt P06493). Put plainly: Inhibition of human recombinant CDC2 at 500 nM in presence of ATP by radiometric assay relative to control.
Sequence of Cyclin-dependent kinase 1 (Homo sapiens) (P06493 whole entry, looked up): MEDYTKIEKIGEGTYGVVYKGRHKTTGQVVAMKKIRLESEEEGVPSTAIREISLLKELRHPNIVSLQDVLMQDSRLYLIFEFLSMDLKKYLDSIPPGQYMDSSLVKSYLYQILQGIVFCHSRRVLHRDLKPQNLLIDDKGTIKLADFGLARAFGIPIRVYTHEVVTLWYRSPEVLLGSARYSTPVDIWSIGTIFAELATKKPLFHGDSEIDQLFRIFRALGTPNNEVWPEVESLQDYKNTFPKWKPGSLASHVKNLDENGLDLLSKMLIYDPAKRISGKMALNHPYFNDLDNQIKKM
Assay [8] addresses T3, Tyrosine-protein kinase TXK (Homo sapiens) (UniProt P42681).
T3 sequence (whole entry): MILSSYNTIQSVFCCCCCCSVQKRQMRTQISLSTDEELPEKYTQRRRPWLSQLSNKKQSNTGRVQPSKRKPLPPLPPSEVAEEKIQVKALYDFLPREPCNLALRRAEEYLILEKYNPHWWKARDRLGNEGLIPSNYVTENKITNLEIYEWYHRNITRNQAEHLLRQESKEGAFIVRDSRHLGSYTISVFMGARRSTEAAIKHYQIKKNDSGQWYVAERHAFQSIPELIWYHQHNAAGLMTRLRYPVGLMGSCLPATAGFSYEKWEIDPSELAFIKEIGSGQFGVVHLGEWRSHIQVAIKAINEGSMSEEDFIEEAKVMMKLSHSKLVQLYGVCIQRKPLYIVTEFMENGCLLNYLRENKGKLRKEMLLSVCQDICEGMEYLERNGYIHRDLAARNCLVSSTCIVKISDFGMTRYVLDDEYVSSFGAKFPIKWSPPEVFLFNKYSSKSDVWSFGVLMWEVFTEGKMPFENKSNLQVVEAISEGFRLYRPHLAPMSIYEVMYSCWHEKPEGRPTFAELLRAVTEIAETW
As to the kind of experiment: Inhibition of human recombinant TXK at 15 nM related to control ULK1.

Assay [9] concerns the target Protein kinase C iota type (Homo sapiens) (UniProt P41743). Put plainly: Inhibition of human recombinant PKCi at 15 nM related to control ULK1.
Assay [10] concerns the target Fibroblast growth factor receptor 4 (Homo sapiens) (UniProt P22455). Put plainly: Inhibition of human recombinant FGFR4 at 15 nM related to control ULK1.
Assay [11] addresses Serine/threonine-protein kinase MRCK beta (Homo sapiens) (UniProt Q9Y5S2). As to the kind of experiment: Inhibition of human recombinant MRCKb at 15 nM in presence of ATP by radiometric assay relative to control.
For assay [12], the target named is Tyrosine-protein kinase Fer (Homo sapiens) (UniProt P16591). As to the kind of experiment: Inhibition of human recombinant FER at 15 nM in presence of ATP by radiometric assay relative to control.
Sequence of Tyrosine-protein kinase Fer (Homo sapiens) (P16591 whole entry, looked up): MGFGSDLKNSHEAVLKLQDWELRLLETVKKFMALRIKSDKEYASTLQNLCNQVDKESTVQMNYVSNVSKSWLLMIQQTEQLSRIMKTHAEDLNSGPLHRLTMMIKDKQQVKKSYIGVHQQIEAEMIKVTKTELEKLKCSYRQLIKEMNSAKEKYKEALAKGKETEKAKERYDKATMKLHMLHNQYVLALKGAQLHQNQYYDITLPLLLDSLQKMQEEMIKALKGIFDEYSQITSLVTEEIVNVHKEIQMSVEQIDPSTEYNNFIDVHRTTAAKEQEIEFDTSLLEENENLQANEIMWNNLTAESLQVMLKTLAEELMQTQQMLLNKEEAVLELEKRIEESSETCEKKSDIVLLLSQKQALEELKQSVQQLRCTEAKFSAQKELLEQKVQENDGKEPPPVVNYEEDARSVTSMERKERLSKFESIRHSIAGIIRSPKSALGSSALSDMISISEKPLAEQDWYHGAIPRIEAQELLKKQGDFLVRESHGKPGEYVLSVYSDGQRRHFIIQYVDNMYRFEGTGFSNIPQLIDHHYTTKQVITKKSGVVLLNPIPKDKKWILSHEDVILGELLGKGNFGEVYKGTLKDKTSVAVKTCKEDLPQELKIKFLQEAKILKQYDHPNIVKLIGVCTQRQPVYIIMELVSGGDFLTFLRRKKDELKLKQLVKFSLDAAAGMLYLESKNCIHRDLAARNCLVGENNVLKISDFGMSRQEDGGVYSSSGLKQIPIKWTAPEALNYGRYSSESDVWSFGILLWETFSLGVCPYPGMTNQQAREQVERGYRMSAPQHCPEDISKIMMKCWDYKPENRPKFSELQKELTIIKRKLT

Sequence of Serine/threonine-protein kinase MRCK beta (Homo sapiens) (Q9Y5S2 whole entry): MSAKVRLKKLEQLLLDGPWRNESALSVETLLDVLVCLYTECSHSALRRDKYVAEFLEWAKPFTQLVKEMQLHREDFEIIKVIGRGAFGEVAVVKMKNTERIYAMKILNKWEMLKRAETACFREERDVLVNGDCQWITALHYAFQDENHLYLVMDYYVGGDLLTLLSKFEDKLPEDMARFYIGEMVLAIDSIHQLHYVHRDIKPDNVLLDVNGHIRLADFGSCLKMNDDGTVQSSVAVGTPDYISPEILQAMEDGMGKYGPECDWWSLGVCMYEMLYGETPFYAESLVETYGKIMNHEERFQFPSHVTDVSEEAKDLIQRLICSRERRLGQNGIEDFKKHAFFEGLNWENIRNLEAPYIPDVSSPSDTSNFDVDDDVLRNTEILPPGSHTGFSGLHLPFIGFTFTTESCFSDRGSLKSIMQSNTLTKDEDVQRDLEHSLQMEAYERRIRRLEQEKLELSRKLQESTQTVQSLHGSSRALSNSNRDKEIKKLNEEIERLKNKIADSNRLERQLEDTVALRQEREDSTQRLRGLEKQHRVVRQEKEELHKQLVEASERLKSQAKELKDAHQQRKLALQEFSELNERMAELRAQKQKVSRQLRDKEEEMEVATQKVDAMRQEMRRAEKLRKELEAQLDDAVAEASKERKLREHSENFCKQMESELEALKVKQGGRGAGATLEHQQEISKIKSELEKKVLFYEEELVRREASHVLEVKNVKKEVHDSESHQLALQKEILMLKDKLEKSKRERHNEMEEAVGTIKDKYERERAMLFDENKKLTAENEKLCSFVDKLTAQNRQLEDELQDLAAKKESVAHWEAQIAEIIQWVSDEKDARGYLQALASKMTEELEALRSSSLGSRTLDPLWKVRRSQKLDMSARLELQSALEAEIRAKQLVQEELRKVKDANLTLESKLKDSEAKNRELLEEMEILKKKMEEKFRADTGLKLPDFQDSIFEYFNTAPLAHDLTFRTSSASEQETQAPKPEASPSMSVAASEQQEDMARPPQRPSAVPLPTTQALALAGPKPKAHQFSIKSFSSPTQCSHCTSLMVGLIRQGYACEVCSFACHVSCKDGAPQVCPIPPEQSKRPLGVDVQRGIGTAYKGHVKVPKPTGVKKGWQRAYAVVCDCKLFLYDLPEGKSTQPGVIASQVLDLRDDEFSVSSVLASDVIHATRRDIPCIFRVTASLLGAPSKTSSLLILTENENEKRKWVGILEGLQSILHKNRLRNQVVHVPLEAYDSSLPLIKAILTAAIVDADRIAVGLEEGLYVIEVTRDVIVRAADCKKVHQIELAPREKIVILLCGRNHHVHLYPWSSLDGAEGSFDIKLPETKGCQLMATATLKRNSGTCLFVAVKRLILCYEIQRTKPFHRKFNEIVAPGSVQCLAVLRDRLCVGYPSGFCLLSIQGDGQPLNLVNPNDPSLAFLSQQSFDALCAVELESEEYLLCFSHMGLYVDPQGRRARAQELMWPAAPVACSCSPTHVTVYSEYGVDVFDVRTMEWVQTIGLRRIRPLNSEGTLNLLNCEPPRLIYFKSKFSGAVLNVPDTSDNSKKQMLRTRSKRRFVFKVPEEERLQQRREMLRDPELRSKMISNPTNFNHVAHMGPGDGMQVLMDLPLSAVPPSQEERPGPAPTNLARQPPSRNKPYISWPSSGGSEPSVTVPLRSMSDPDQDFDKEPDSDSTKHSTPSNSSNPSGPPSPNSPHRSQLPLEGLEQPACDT
Sequence of Serine/threonine-protein kinase 35 (Homo sapiens) (Q8TDR2 whole entry): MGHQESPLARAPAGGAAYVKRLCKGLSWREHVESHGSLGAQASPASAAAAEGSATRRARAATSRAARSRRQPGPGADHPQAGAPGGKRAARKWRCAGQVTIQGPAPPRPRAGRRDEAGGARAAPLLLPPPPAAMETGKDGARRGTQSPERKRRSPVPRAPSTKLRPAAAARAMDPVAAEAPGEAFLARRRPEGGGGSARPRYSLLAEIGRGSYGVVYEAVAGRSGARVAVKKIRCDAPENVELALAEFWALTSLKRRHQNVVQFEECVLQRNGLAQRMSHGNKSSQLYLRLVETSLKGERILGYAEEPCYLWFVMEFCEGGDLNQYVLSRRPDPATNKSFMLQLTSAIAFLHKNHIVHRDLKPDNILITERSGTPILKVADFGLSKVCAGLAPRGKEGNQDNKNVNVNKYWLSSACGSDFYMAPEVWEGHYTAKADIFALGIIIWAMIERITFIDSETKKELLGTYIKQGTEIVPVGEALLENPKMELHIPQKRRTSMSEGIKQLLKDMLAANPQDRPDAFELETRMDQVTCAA
Sequence of Serine/threonine-protein kinase N2 (Homo sapiens) (Q16513 whole entry, looked up): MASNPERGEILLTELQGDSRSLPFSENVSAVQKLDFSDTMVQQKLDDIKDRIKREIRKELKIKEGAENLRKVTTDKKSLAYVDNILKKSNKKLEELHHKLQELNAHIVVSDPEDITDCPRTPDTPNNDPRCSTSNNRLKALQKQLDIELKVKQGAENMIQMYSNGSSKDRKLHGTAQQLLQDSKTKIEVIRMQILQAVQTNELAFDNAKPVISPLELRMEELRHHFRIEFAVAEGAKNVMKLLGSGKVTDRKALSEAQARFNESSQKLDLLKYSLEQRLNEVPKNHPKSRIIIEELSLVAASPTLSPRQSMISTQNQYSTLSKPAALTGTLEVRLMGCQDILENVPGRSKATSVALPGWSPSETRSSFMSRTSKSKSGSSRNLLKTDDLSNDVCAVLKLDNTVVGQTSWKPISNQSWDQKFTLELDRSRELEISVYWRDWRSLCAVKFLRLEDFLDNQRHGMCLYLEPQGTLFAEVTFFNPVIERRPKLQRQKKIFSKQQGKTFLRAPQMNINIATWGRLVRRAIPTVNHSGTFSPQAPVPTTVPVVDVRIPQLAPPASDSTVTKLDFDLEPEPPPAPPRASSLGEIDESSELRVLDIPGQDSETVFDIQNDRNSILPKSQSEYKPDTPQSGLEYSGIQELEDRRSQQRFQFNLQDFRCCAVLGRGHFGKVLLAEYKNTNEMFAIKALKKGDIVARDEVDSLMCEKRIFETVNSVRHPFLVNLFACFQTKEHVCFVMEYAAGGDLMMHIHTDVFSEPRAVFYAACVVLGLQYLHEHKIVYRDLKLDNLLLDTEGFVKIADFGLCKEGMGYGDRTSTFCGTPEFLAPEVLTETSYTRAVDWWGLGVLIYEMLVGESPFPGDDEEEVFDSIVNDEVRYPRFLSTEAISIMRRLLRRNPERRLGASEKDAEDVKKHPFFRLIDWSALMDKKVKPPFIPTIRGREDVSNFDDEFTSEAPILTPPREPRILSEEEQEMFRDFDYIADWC
Sequence of MAP/microtubule affinity-regulating kinase 3 (Homo sapiens) (P27448 whole entry, looked up): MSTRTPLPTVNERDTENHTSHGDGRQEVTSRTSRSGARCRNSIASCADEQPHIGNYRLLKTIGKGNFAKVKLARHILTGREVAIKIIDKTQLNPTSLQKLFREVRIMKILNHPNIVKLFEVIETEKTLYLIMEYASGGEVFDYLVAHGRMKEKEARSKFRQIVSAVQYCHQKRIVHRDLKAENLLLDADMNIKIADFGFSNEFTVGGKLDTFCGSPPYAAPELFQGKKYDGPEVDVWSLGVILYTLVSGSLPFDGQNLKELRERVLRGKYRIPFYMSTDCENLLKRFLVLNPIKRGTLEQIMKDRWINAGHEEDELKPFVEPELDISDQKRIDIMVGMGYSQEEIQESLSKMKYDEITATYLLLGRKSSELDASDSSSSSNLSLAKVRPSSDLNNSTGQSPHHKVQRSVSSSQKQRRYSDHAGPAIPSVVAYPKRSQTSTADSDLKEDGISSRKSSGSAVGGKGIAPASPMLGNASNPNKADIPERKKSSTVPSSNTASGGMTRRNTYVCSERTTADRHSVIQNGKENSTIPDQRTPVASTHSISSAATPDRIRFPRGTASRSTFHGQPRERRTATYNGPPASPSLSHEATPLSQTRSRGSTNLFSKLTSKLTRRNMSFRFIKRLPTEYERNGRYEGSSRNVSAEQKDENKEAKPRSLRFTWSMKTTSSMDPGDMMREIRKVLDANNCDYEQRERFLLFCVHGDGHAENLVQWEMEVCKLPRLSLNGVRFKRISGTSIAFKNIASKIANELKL

With `O=C(N[C@@H](C1CC1)C(F)(F)F)c1cc(-c2cnn3cc(-c4ccc(F)cc4)cnc23)cs1`, the fold change (FC) in [1] and in [2] was 0 in each case. For the same compound, in [3], the inhibition worked out at 0%.
Consider `CNC(=O)c1ccccc1Oc1nc(Nc2cc(OC)c(OC)c(OC)c2)ncc1Br`, for which the results for the inhibition in [4] and in [7] were 3% and 30%, respectively. Moreover, the fold change (FC) in [5] worked out at 0.61; in assay [6] it was 1.08.
In the case of `CC(C)[C@H](NC(=O)c1cc(-c2cnn3cc(-c4ccc(OCCN5CCCCC5)cc4)cnc23)cs1)C(F)(F)F`, the fold change (FC) in assay [8] was 0.67; in assay [9], 0.05; in assay [10], 0. Further, the inhibition in assay [11] is 6%; in [12] it was 0%.

For orientation: inhibition means the share of the control response that was lost under treatment.
